In brackets after ≈: the same amount, converted by molar mass.
What was measured:
[1] = test system: Mycobacterium tuberculosis; experiment: Antitubercular activity against Mycobacterium bovis BCG assessed as bacterial growth inhibition by MABA relative to control; assay type: functional, variant bovis BCG
Summary of the method: (§1)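 Whole-cell growth inhibition of Mycobacterium bovis and M. tuberculosis H37Ra, read quantitatively by Microplate Alamar Blue Assay (alamar blue reagent). Compounds were tested across 1 to 100 µg/ml. Activity was expressed as MIC50 (µg/ml) from this concentration series.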

[2] = test system: Mycobacterium tuberculosis; experiment: Antitubercular activity against Mycobacterium bovis BCG assessed as bacterial growth inhibition at 10 ug/ml by MABA relative to control; assay type: functional; conditions: variant bovis BCG, read-out: GI
[3] = test system: Mycobacterium tuberculosis; experiment: Antitubercular activity against Mycobacterium bovis BCG assessed as bacterial growth inhibition by alamar blue staining based assay; assay type: functional; conditions: variant bovis BCG; summary of the method: as §1
[4] = test system: Mycobacterium tuberculosis; experiment: Antitubercular activity against Mycobacterium bovis BCG assessed as bacterial growth inhibition at 50 to 100 ug/ml by MABA relative to control; assay type: functional, variant bovis BCG
[5] = test system: Mycobacterium tuberculosis; experiment: Antitubercular activity against Mycobacterium bovis BCG assessed as bacterial growth inhibition at 1 to 5 ug/ml by MABA relative to control; assay type: functional, variant bovis BCG
[6] = test system: Mycobacterium tuberculosis; experiment: Antitubercular activity against Mycobacterium bovis BCG assessed as bacterial growth inhibition at 100 ug/ml by MABA relative to control; assay type: functional; conditions: variant bovis BCG, read-out: GI
[7] = test system: Mycobacterium tuberculosis; experiment: Antitubercular activity against Mycobacterium bovis BCG assessed as bacterial growth inhibition at 10 to 50 ug/ml by MABA relative to control; assay type: functional, variant bovis BCG
[8] = test system: Mycobacterium tuberculosis; experiment: Antitubercular activity against Mycobacterium bovis BCG assessed as bacterial growth inhibition at 1 ug/ml by MABA relative to control; assay type: functional; conditions: variant bovis BCG, read-out: GI
[9] = test system: Mycobacterium tuberculosis; experiment: Antitubercular activity against Mycobacterium bovis BCG assessed as bacterial growth inhibition at 5 ug/ml by MABA relative to control; assay type: functional; conditions: variant bovis BCG, read-out: GI
[10] = test system: Mycobacterium tuberculosis; experiment: Antitubercular activity against Mycobacterium bovis BCG assessed as bacterial growth inhibition at 50 ug/ml by MABA relative to control; assay type: functional; conditions: variant bovis BCG, read-out: GI
[11] = test system: Mycobacterium tuberculosis; experiment: Antitubercular activity against Mycobacterium bovis BCG assessed as bacterial growth inhibition at 25 ug/ml by MABA relative to control; assay type: functional; conditions: variant bovis BCG, read-out: GI

Structure (SMILES)	inhibition of growth at 10 µg/mL [2] [%]	MIC50 [3] [µg/mL]	growth inhibition (GI) [5] [%]	inhibition of growth at 100 µg/mL [6] [%]	further results
CCCCC#Cc1c[nH]c(=O)[nH]c1=O					growth inhibition (GI) [1]: 0%
O=c1[nH]c(=O)n([C@@H]2O[C@H](CO)[C@@H](O)[C@H]2O)cc1C#Cc1ccccc1	75	2.7 (≈ 7.84 µM)	50		growth inhibition (GI) [4]: 90%
O=c1[nH]cc(C#CC2CC2)c(=O)[nH]1		7.8 (≈ 44.3 µM)		80	growth inhibition (GI) [7]: 60%
NNC(=O)c1ccncc1 [ISONIAZID]		0.9 (≈ 6.56 µM)			inhibition of growth at 1 µg/mL [8]: 100%
O=c1[nH]c(=O)n([C@@H]2O[C@H](CO)[C@@H](O)[C@H]2O)cc1C#CC1CC1		2.4 (≈ 7.78 µM)	50	90	
O=c1[nH]cc(C#Cc2ccccc2)c(=O)[nH]1	40	17.4 (≈ 82 µM)			growth inhibition (GI) [4]: 90%
CCC#Cc1c[nH]c(=O)[nH]c1=O					growth inhibition (GI) [1]: 0%
N[C@@H]1CONC1=O [CYCLOSERINE]	71	5.1 (≈ 50 µM)			inhibition of growth at 5 µg/mL [9]: 50%
O=c1[nH]cc(C#CC2CCCCC2)c(=O)[nH]1		2.5 (≈ 11.5 µM)	50	90	growth inhibition (GI) [7]: 75%
CCCCC#Cc1cn([C@@H]2O[C@H](CO)[C@@H](O)[C@H]2O)c(=O)[nH]c1=O	0	50 (≈ 154 µM)		50	inhibition of growth at 50 µg/mL [10]: 0%
O=c1[nH]c(=O)n([C@@H]2O[C@H](CO)[C@@H](O)[C@H]2O)cc1C#CC1CCCCC1		19.2 (≈ 54.8 µM)	10	90	inhibition of growth at 25 µg/mL [11]: 60%
O=c1[nH]cc(C#CC(O)c2ccccc2)c(=O)[nH]1 (stereo not drawn)	80	3.1 (≈ 12.8 µM)	50		growth inhibition (GI) [4]: 90%
CCCCCCC#Cc1c[nH]c(=O)[nH]c1=O					growth inhibition (GI) [1]: 0%
CC#Cc1c[nH]c(=O)[nH]c1=O					growth inhibition (GI) [1]: 0%
C[Si](C)(C)C#Cc1c[nH]c(=O)[nH]c1=O		100 (≈ 480 µM)		50	
CCCCCCC#Cc1cn([C@@H]2O[C@H](CO)[C@@H](O)[C@H]2O)c(=O)[nH]c1=O	0	< 50		60	inhibition of growth at 50 µg/mL [10]: 0%
CO[C@H]1/C=C/O[C@@]2(C)Oc3c(C)c(O)c4c(O)c(c(/C=N/N5CCN(C)CC5)c(O)c4c3C2=O)NC(=O)/C(C)=C\C=C\[C@H](C)[C@H](O)[C@@H](C)[C@@H](O)[C@@H](C)[C@H](OC(C)=O)[C@@H]1C [RIFAMPIN]		0.8 (≈ 0.972 µM)			inhibition of growth at 1 µg/mL [8]: 100%
O=c1[nH]c(=O)n([C@@H]2O[C@H](CO)[C@@H](O)[C@H]2O)cc1C#CC(O)c1ccccc1 (stereo partly drawn)		1.4 (≈ 3.74 µM)	100		
